Experiments:
KB [1] = experiment: Cytotoxicity against vincristine-sensitive human KB cells assessed as growth inhibition after 72 hrs by MTT assay; type: functional, cell-based
KB [2] = experiment: Cytotoxicity against vincristine-resistant human KB cells assessed as growth inhibition after 72 hrs by MTT assay; type: functional, cell-based
KB [3] = experiment: Cytotoxicity against vincristine-resistant human KB cells assessed as growth inhibition after 72 hrs by MTT assay in presence of vincristine; type: functional, cell-based
MDA-MB-468 [4] = experiment: Induction of apoptosis in human MDA-MB-468 cells assessed as necrotic cells at IC50 after 48 hrs by annexin V-FITC/propidium iodide staining-based flow cytometric analysis (reference value: 0.25%); type: functional
MDA-MB-468 [5] = experiment: Induction of apoptosis in human MDA-MB-468 cells assessed as late apoptotic cells at IC50 after 48 hrs by annexin V-FITC/propidium iodide staining-based flow cytometric analysis (reference value: 3.65%); type: functional
HCT-116 [6] = experiment: Induction of apoptosis in human HCT116 cells assessed as early apoptotic cells at IC50 after 48 hrs by annexin V-FITC/propidium iodide staining-based flow cytometric analysis (reference value: 1.45%); type: functional
HCT-116 [7] = experiment: Induction of apoptosis in human HCT116 cells assessed as viable cells at IC50 after 48 hrs by annexin V-FITC/propidium iodide staining-based flow cytometric analysis (reference value: 94.4%); type: functional
MDA-MB-468 [8] = experiment: Induction of apoptosis in human MDA-MB-468 cells assessed as early apoptotic cells at IC50 after 48 hrs by annexin V-FITC/propidium iodide staining-based flow cytometric analysis (reference value: 3.24%); type: functional
HCT-116 [9] = experiment: Induction of apoptosis in human HCT116 cells assessed as necrotic cells at IC50 after 48 hrs by annexin V-FITC/propidium iodide staining-based flow cytometric analysis (reference value: 1.84%); type: functional
MDA-MB-468 [10] = experiment: Cell cycle arrest in human MDA-MB-468 cells assessed as accumulation at pre-G1 phase at IC50 to 2 times IC50 after 48 hrs relative to control; type: functional
How it was run: (§1)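 Cells were exposed for 48 h, then analysed by flow-cytometric cell cycle profiling. Pre-G1 events were scored and compared with untreated control, with significance at p < 0.05.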

MDA-MB-468 [11] = experiment: Induction of apoptosis in human MDA-MB-468 cells assessed as early apoptotic cells at 2 times IC50 after 48 hrs by annexin V-FITC/propidium iodide staining-based flow cytometric analysis (reference value: 3.24%); type: functional
MDA-MB-468 [12] = experiment: Cytotoxicity against human MDA-MB-468 cells assessed as growth inhibition after 72 hrs by MTT assay; type: functional, cell-based; conditions: MDA-MB-468, 72 h
HT-29 = experiment: Cytotoxicity against human HT-29 cells assessed as growth inhibition after 72 hrs by MTT assay; type: functional, cell-based; conditions: HT-29, 72 h
HCT-116 [13] = experiment: Induction of apoptosis in human HCT116 cells assessed as late apoptotic cells at IC50 after 48 hrs by annexin V-FITC/propidium iodide staining-based flow cytometric analysis (reference value: 2.27%); type: functional
MDA-MB-468 [14] = experiment: Induction of apoptosis in human MDA-MB-468 cells assessed as viable cells at IC50 after 48 hrs by annexin V-FITC/propidium iodide staining-based flow cytometric analysis (reference value: 92.9%); type: functional
HCT-116 [15] = experiment: Cell cycle arrest in human HCT116 cells assessed as accumulation at pre-G1 phase at IC50 to 2 times IC50 after 48 hrs relative to control; type: functional; how it was run: as §1
MDA-MB-468 [16] = experiment: Induction of apoptosis in human MDA-MB-468 cells assessed as necrotic cells at 2 times IC50 after 48 hrs by annexin V-FITC/propidium iodide staining-based flow cytometric analysis (reference value: 0.25%); type: functional
MDA-MB-468 [17] = experiment: Induction of apoptosis in human MDA-MB-468 cells assessed as late apoptotic cells at 2 times IC50 after 48 hrs by annexin V-FITC/propidium iodide staining-based flow cytometric analysis (reference value: 3.65%); type: functional
A549 = experiment: Cytotoxicity against human A549 cells assessed as growth inhibition after 72 hrs by MTT assay; type: functional, cell-based; conditions: A549, 72 h
MCF7 = experiment: Cytotoxicity against human MCF7 cells assessed as growth inhibition after 72 hrs by MTT assay; type: functional, cell-based; conditions: MCF7, 72 h
HCT-116 [18] = experiment: Induction of apoptosis in human HCT116 cells assessed as early apoptotic cells at 2 times IC50 after 48 hrs by annexin V-FITC/propidium iodide staining-based flow cytometric analysis (reference value: 1.45%); type: functional
MDA-MB-468 [19] = experiment: Induction of apoptosis in human MDA-MB-468 cells assessed as viable cells at 2 times IC50 after 48 hrs by annexin V-FITC/propidium iodide staining-based flow cytometric analysis (reference value: 92.9%); type: functional
HCT-116 [20] = experiment: Induction of apoptosis in human HCT116 cells assessed as necrotic cells at 2 times IC50 after 48 hrs by annexin V-FITC/propidium iodide staining-based flow cytometric analysis (reference value: 1.84%); type: functional
HCT-116 [21] = experiment: Induction of apoptosis in human HCT116 cells assessed as late apoptotic cells at 2 times IC50 after 48 hrs by annexin V-FITC/propidium iodide staining-based flow cytometric analysis (reference value: 2.27%); type: functional
HCT-116 [22] = experiment: Cytotoxicity against human HCT116 cells assessed as growth inhibition after 72 hrs by MTT assay; type: functional, cell-based; conditions: HCT-116, 72 h
HCT-116 [23] = experiment: Induction of apoptosis in human HCT116 cells assessed as viable cells at 2 times IC50 after 48 hrs by annexin V-FITC/propidium iodide staining-based flow cytometric analysis (reference value: 94.4%); type: functional

## CC[C@H]1C[C@H]2C[C@H]3c4[nH]c5cc(C6CCC(=O)N6)c(OC)cc5c4CCN(C2)[C@@H]13 (stereo partly specified)
KB [1]
  IC50: > 25 µg/mL
KB [2]
  IC50: > 25 µg/mL
KB [3]
  IC50: > 25 µg/mL

## CC[C@H]1C[C@H]2C[C@@H]3[C@H]1N(C2)C[C@@H](O)[C@@]31Nc2ccc(OC)cc2C1=O
KB [1]
  IC50: > 25 µg/mL
KB [2]
  IC50: > 25 µg/mL
KB [3]
  IC50: 53.2 µM

## C/C=C1/CN2[C@H]3C[C@H]1C1(C(=O)OC)C[C@]4(C[C@@H]21)c1ccccc1N(C)[C@H]34 (stereo partly specified)
KB [1]
  IC50: > 25 µg/mL
KB [2]
  IC50: > 25 µg/mL
KB [3]
  IC50: 2.62 µM

## CC[C@]1(O)C[C@@H]2CC(=O)n3c4c(c5ccccc53)CCN(C1)[C@@H]42
KB [1]
  IC50: > 25 µg/mL
KB [2]
  IC50: > 25 µg/mL
KB [3]
  IC50: > 25 µg/mL

## CC[C@H]1C[C@H]2C[C@H]3c4[nH]c5ccc(OC)cc5c4C(=O)CN(C2)[C@@H]13
KB [1]
  IC50: > 25 µg/mL
KB [2]
  IC50: > 25 µg/mL
KB [3]
  IC50: > 25 µg/mL

## C/C=C1/C[N+]2(CCl)CC[C@]34C(=C(C=O)[C@H]1C[C@@H]32)Nc1ccccc14.[Cl-] (stereo partly specified)
KB [1]
  IC50: > 25 µg/mL
KB [2]
  IC50: > 25 µg/mL
KB [3]
  IC50: > 25 µg/mL

## C/C=C1/CN(C)[C@H]2Cc3c([nH]c4ccccc34)[C@@H](c3cc4[nH]c5c(c4cc3OC)CCN3C[C@H]4C[C@H](CC)[C@H]3[C@H]5C4)C[C@H]1[C@]2(CO)C(=O)OC
MDA-MB-468 [4]
  Activity: 0.18%
MDA-MB-468 [5]
  Activity: 5.76%
KB [1]
  IC50: 1.39 µM
HCT-116 [6]
  Activity: 6.98%
HCT-116 [7]
  Activity: 79.6%
MDA-MB-468 [8]
  Activity: 3.95%
HCT-116 [9]
  Activity: 3%
MDA-MB-468 [10]
  Activity: 35%
MDA-MB-468 [11]
  Activity: 21.4%
MDA-MB-468 [12]
  IC50: 2.77 µM
HT-29
  IC50: 2.57 µM
HCT-116 [13]
  Activity: 11.4%
MDA-MB-468 [14]
  Activity: 90.1%
HCT-116 [15]
  Activity: 80%
MDA-MB-468 [16]
  Activity: 1.68%
MDA-MB-468 [17]
  Activity: 13.8%
A549
  IC50: 3.06 µM
KB [2]
  IC50: 1.21 µM
MCF7
  IC50: 4.19 µM
HCT-116 [18]
  Activity: 8.25%
MDA-MB-468 [19]
  Activity: 63.1%
KB [3]
  IC50: 0.98 µM
HCT-116 [20]
  Activity: 14.5%
HCT-116 [21]
  Activity: 72.4%
HCT-116 [22]
  IC50: 2.91 µM
HCT-116 [23]
  Activity: 4.85%

## C/C=C1/CN[C@H]2Cc3c([nH]c4ccccc34)[C@@H](c3cc4[nH]c5c(c4cc3OC)CCN3C[C@H]4C[C@H](CC)[C@H]3[C@H]5C4)C[C@H]1[C@@H]2C(=O)OC
MDA-MB-468 [4]
  Activity: 0.17%
MDA-MB-468 [5]
  Activity: 3.15%
KB [1]
  IC50: 0.95 µM
HCT-116 [6]
  Activity: 7.76%
HCT-116 [7]
  Activity: 21.9%
MDA-MB-468 [8]
  Activity: 3.7%
HCT-116 [9]
  Activity: 48.4%
MDA-MB-468 [10]
  Activity: 35%
MDA-MB-468 [11]
  Activity: 42.5%
MDA-MB-468 [12]
  IC50: 0.7 µM
HT-29
  IC50: 1.58 µM
HCT-116 [13]
  Activity: 22%
MDA-MB-468 [14]
  Activity: 93%
HCT-116 [15]
  Activity: 80%
MDA-MB-468 [16]
  Activity: 2.68%
MDA-MB-468 [17]
  Activity: 32%
A549
  IC50: 2.83 µM
KB [2]
  IC50: 1.11 µM
MCF7
  IC50: 3.23 µM
HCT-116 [18]
  Activity: 3.5%
MDA-MB-468 [19]
  Activity: 22.8%
KB [3]
  IC50: 1.2 µM
HCT-116 [20]
  Activity: 46.4%
HCT-116 [21]
  Activity: 43.7%
HCT-116 [22]
  IC50: 2.03 µM
HCT-116 [23]
  Activity: 6.4%

## C/C=C1/CN(C)[C@H]2Cc3c([nH]c4ccccc34)[C@@H](c3cc4[nH]c5c(c4cc3OC)CCN3C[C@H]4C[C@H](CC)[C@H]3[C@H]5C4)C[C@H]1[C@@H]2C(=O)OC
KB [1]
  IC50: 1.53 µM
KB [2]
  IC50: 0.98 µM
KB [3]
  IC50: 0.8 µM

## C/C=C1/CN(C)[C@H]2Cc3c([nH]c4ccccc34)[C@@H](c3cc4c(cc3OC)C(=O)[C@@]3(CCN5C[C@H]6C[C@H](CC)[C@H]5[C@H]3C6)N4)C[C@H]1[C@@H]2C(=O)OC
KB [1]
  IC50: 1.06 µM
KB [2]
  IC50: 1.06 µM
KB [3]
  IC50: 1.21 µM

From ChEMBL document CHEMBL3580573, “Ibogan, tacaman, and cytotoxic bisindole alkaloids from tabernaemontana. Cononusine, an iboga alkaloid with unusual incorporation of a pyrrolidone moiety” (J Nat Prod, 2015)
